Measurements as given in ChEMBL document CHEMBL1121403, “Synthesis and mutagenicity of A-ring reduced analogues of 7,12-dimethylbenz[a]anthracene” (1980).

Assays:
Salmonella typhimurium [1] = assay: Mutagenic activity by measuring net reverent colonies per 10 ug of compound with Salmonella Typhimurium (TA 98 strain) in presence of S9 fraction; assay type: functional, Salmonella enterica subsp. enterica serovar Typhimurium
Procedure, shortened: (§1)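 Standard Ames soft-agar plating with doses given in Me2SO. Five or more doses from 1 to ≥10 μg/plate were tested with and without S-9 mix from PCB-induced rat liver, at 20 μL S-9/plate from a common pool. Duplicate plates per dose, triplicate for spontaneous revertants. 2-Aminoanthracene served as activation control. Net revertants per 10 μg came from regression of the linear dose-response portion.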

Salmonella typhimurium [2] = assay: Mutagenic activity by measuring net reverent colonies per 10 ug of compound with Salmonella Typhimurium (TA1537 strain) in absence of S9 fraction; - indicates no mutagenic response; assay type: functional, organism-based; settings: Salmonella enterica subsp. enterica serovar Typhimurium
Procedure, shortened: (§2)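 Frame-shift strain TA1537 in Ames soft-agar plating with doses given in Me2SO, tested at up to 15 or 10 μg/plate with and without S-9 (PCB-induced rat liver, 20 μL/plate). Duplicate plates per dose, triplicate spontaneous. Scored mutagenic if reversion was dose-dependent and at least twice spontaneous. Values were normalized to net revertants per 10 μg.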

Salmonella typhimurium [3] = assay: Mutagenic activity by measuring net reverent colonies per 10 ug of compound with Salmonella Typhimurium (TA1537 strain) in presence of S9 fraction; assay type: functional, Salmonella enterica subsp. enterica serovar Typhimurium; procedure, shortened: as §2
Salmonella typhimurium [4] = assay: Mutagenic activity by measuring net reverent colonies per 10 ug of compound with Salmonella Typhimurium (TA 100 strain) in absence of S9 fraction; - indicates no mutagenic response; assay type: functional, organism-based; settings: Salmonella enterica subsp. enterica serovar Typhimurium; procedure, shortened: as §1
Salmonella typhimurium [5] = assay: Mutagenic activity by measuring net reverent colonies per 10 ug of compound with Salmonella Typhimurium (TA 100 strain) in presence of S9 fraction; assay type: functional, Salmonella enterica subsp. enterica serovar Typhimurium; procedure, shortened: as §1
Salmonella typhimurium [6] = assay: Mutagenic activity by measuring net reverent colonies per 10 ug of compound with Salmonella Typhimurium (TA 98 strain) in absence of S9 fraction; - indicates no mutagenic response; assay type: functional, organism-based; settings: Salmonella enterica subsp. enterica serovar Typhimurium; procedure, shortened: as §1
Salmonella typhimurium [7] = assay: Mutagenic activity by measuring net reverent colonies per 10 ug of compound with Salmonella Typhimurium (TA1537 strain) in presence of S9 fraction; - indicates no mutagenic response; assay type: functional, organism-based; settings: Salmonella enterica subsp. enterica serovar Typhimurium; procedure, shortened: as §2
Salmonella typhimurium [8] = assay: Mutagenic activity by measuring net reverent colonies per 10 ug of compound with Salmonella Typhimurium (TA 100 strain) in absence of S9 fraction; assay type: functional, Salmonella enterica subsp. enterica serovar Typhimurium; procedure, shortened: as §1
Salmonella typhimurium [9] = assay: Mutagenic activity by measuring net reverent colonies per 10 ug of compound with Salmonella Typhimurium (TA 98 strain) in absence of S9 fraction; assay type: functional, Salmonella enterica subsp. enterica serovar Typhimurium; procedure, shortened: as §1
Salmonella typhimurium [10] = assay: Mutagenic activity by measuring net reverent colonies per 10 ug of compound with Salmonella Typhimurium (TA1537 strain) in absence of S9 fraction; assay type: functional, Salmonella enterica subsp. enterica serovar Typhimurium; procedure, shortened: as §2

**Q.** How did the Activity (Salmonella typhimurium [1]) turn out when `Cc1c2ccccc2c(C)c2c1ccc1ccccc12` was run?
**A.** 58

**Q.** And the Activity (Salmonella typhimurium [2])?
**A.** Not toxic

**Q.** And the Activity (Salmonella typhimurium [3])?
**A.** 15

**Q.** And the Activity (Salmonella typhimurium [4])?
**A.** Not toxic

**Q.** What about the Activity (Salmonella typhimurium [5]) of the same molecule?
**A.** 489

**Q.** What about the Activity (Salmonella typhimurium [6]) of the same molecule?
**A.** Not toxic

**Q.** `Cc1c2ccccc2c(C)c2c3c(ccc12)C=CCC3` was tested. Which Activity (Salmonella typhimurium [1]) did it give?
**A.** 25

**Q.** And the Activity (Salmonella typhimurium [2])?
**A.** Not toxic

**Q.** What about the Activity (Salmonella typhimurium [7]) of the same molecule?
**A.** Not toxic

**Q.** What about the Activity (Salmonella typhimurium [8]) of the same molecule?
**A.** 58

**Q.** What about the Activity (Salmonella typhimurium [5]) of the same molecule?
**A.** 69

**Q.** What about the Activity (Salmonella typhimurium [9]) of the same molecule?
**A.** 146

**Q.** How did the Activity (Salmonella typhimurium [1]) turn out when `Cc1c2ccccc2c(C)c2c3c(ccc12)CCCC3` was run?
**A.** 78

**Q.** And the Activity (Salmonella typhimurium [10])?
**A.** 42

**Q.** What about the Activity (Salmonella typhimurium [3]) of the same molecule?
**A.** 7

**Q.** What about the Activity (Salmonella typhimurium [8]) of the same molecule?
**A.** 173

**Q.** And the Activity (Salmonella typhimurium [5])?
**A.** 270

**Q.** And the Activity (Salmonella typhimurium [9])?
**A.** 47
